Converted amounts (≈) assume the structure as drawn.
Experiments:
Talaromyces funiculosus [1] = experiment: Antifungal activity against Penicillium funiculosum ATCC 36839 treated for 72 hrs followed by sub-cultivated for 5 days by serial dilution method; format: functional
Summary of the method: (§1)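 MFC obtained after the 72 h, 28 °C malt-broth microdilution (spore inoculum about 1.0 × 10^5 per well, compounds from 1 mg/ml DMSO). 2 µl was serially subcultured into 100 µl broth per well and incubated a further 5 days at 28 °C. MFC is the lowest concentration with no visible growth, taken as 99.5% killing of the original inoculum.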

Bacillus cereus [2] = experiment: Antibacterial activity against Bacillus cereus clinical isolate after 24 hrs by micro dilution method; format: functional
Summary of the method: (§2)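 Microdilution MIC in 96-well plates. Bacterial suspensions adjusted in sterile saline to 1.0 × 10^5 CFU/ml, giving 1.0 × 10^4 cfu per well in LB broth. Compounds tested at up to 1 mg/ml. Plates incubated 24 h. MIC taken as the lowest concentration with no visible growth under a binocular microscope. OD at 655 nm was also read against a blank and the positive control. Streptomycin and ampicillin were the positive controls.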

Bacillus cereus [3] = experiment: Antibacterial activity against Bacillus cereus clinical isolate treated for 24 hrs followed by sub-cultivated for 72 hrs by micro dilution method; format: functional
Summary of the method: (§3)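 2 µl from each well was serially subcultured into 100 µl fresh broth per well and incubated a further 72 h. MBC is the lowest concentration with no visible growth, taken as 99.5% killing of the original inoculum. Streptomycin and ampicillin were the positive controls.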

Fulvia fulva [4] = experiment: Antifungal activity against Fulvia fulva after 72 hrs by serial dilution method; format: functional
Summary of the method: (§4)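 Modified microdilution MIC. Spores were washed from malt agar cultures with sterile 0.85% saline containing 0.1% Tween 80 and adjusted to about 1.0 × 10^5 per 100 µl well in malt broth. Compounds were dissolved in DMSO (1 mg/ml). Plates incubated 72 h at 28 °C. MIC is the lowest concentration with no visible growth under a binocular microscope. Bifonazole and ketoconazole were the references.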

Aspergillus versicolor [5] = experiment: Antifungal activity against Aspergillus versicolor ATCC 11730 treated for 72 hrs followed by sub-cultivated for 5 days by serial dilution method; format: functional; summary of the method: as §1
Escherichia coli [6] = experiment: Antibacterial activity against Escherichia coli ATCC 35210 after 24 hrs by micro dilution method; format: functional; conditions: ATCC 35210, 24 h; summary of the method: as §2
Listeria monocytogenes [7] = experiment: Antibacterial activity against Listeria monocytogenes NCTC 7973 after 24 hrs by micro dilution method; format: functional; conditions: NCTC 7973, 24 h; summary of the method: as §2
Listeria monocytogenes [8] = experiment: Antibacterial activity against Listeria monocytogenes NCTC 7973 treated for 24 hrs followed by sub-cultivated for 72 hrs by micro dilution method; format: functional; summary of the method: as §3
Escherichia coli [9] = experiment: Antibacterial activity against Escherichia coli ATCC 35210 treated for 24 hrs followed by sub-cultivated for 72 hrs by micro dilution method; format: functional; summary of the method: as §3
Trichoderma viride [10] = experiment: Antifungal activity against Trichoderma viride IAM 5061 treated for 72 hrs followed by sub-cultivated for 5 days by serial dilution method; format: functional; summary of the method: as §1
Staphylococcus aureus [11] = experiment: Antibacterial activity against Staphylococcus aureus ATCC 6538 after 24 hrs by micro dilution method; format: functional; conditions: ATCC 6538, 24 h; summary of the method: as §2
Aspergillus flavus [12] = experiment: Antifungal activity against Aspergillus flavus ATCC 9643 after 72 hrs by serial dilution method; format: functional; conditions: ATCC 9643, 72 h; summary of the method: as §4
Salmonella typhimurium [13] = experiment: Antibacterial activity against Salmonella Typhimurium ATCC 13311 treated for 24 hrs followed by sub-cultivated for 72 hrs by micro dilution method; format: functional, Salmonella enterica subsp. enterica serovar Typhimurium; conditions: Salmonella enterica; summary of the method: as §3
Salmonella typhimurium [14] = experiment: Antibacterial activity against Salmonella Typhimurium ATCC 13311 after 24 hrs by micro dilution method; format: functional, Salmonella enterica subsp. enterica serovar Typhimurium; conditions: Salmonella enterica, ATCC 13311, 24 h; summary of the method: as §2
Aspergillus versicolor [15] = experiment: Antifungal activity against Aspergillus versicolor ATCC 11730 after 72 hrs by serial dilution method; format: functional; conditions: ATCC 11730, 72 h; summary of the method: as §4
Penicillium ochrochloron [16] = experiment: Antifungal activity against Penicillium ochrochloron ATCC 9112 after 72 hrs by serial dilution method; format: functional; conditions: ATCC 9112, 72 h; summary of the method: as §4
Aspergillus fumigatus [17] = experiment: Antifungal activity against Aspergillus fumigatus human isolate after 72 hrs by serial dilution method; format: functional; summary of the method: as §4
Aspergillus flavus [18] = experiment: Antifungal activity against Aspergillus flavus ATCC 9643 treated for 72 hrs followed by sub-cultivated for 5 days by serial dilution method; format: functional; summary of the method: as §1
Pseudomonas aeruginosa [19] = experiment: Antibacterial activity against Pseudomonas aeruginosa ATCC 27853 treated for 24 hrs followed by sub-cultivated for 72 hrs by micro dilution method; format: functional; summary of the method: as §3
Micrococcus flavus [20] = experiment: Antibacterial activity against Micrococcus flavus ATCC 10240 treated for 24 hrs followed by sub-cultivated for 72 hrs by micro dilution method; format: functional; summary of the method: as §3
Talaromyces funiculosus [21] = experiment: Antifungal activity against Penicillium funiculosum ATCC 36839 after 72 hrs by serial dilution method; format: functional; conditions: ATCC 36839, 72 h; summary of the method: as §4
Staphylococcus aureus [22] = experiment: Antibacterial activity against Staphylococcus aureus ATCC 6538 treated for 24 hrs followed by sub-cultivated for 72 hrs by micro dilution method; format: functional; summary of the method: as §3
Enterobacter cloacae [23] = experiment: Antibacterial activity against Enterobacter cloacae human isolate after 24 hrs by micro dilution method; format: functional; summary of the method: as §2
Penicillium ochrochloron [24] = experiment: Antifungal activity against Penicillium ochrochloron ATCC 9112 treated for 72 hrs followed by sub-cultivated for 5 days by serial dilution method; format: functional; summary of the method: as §1
Aspergillus fumigatus [25] = experiment: Antifungal activity against Aspergillus fumigatus human isolate treated for 72 hrs followed by sub-cultivated for 5 days by serial dilution method; format: functional; summary of the method: as §1
Micrococcus flavus [26] = experiment: Antibacterial activity against Micrococcus flavus ATCC 10240 after 24 hrs by micro dilution method; format: functional; conditions: ATCC 10240, 24 h; summary of the method: as §2
Fulvia fulva [27] = experiment: Antifungal activity against Fulvia fulva treated for 72 hrs followed by sub-cultivated for 5 days by serial dilution method; format: functional; summary of the method: as §1
Enterobacter cloacae [28] = experiment: Antibacterial activity against Enterobacter cloacae human isolate treated for 24 hrs followed by sub-cultivated for 72 hrs by micro dilution method; format: functional; summary of the method: as §3
Aspergillus niger [29] = experiment: Antifungal activity against Aspergillus niger ATCC 6275 after 72 hrs by serial dilution method; format: functional; conditions: ATCC 6275, 72 h; summary of the method: as §4
Trichoderma viride [30] = experiment: Antifungal activity against Trichoderma viride IAM 5061 after 72 hrs by serial dilution method; format: functional; conditions: IAM 5061, 72 h; summary of the method: as §4
Pseudomonas aeruginosa [31] = experiment: Antibacterial activity against Pseudomonas aeruginosa ATCC 27853 after 24 hrs by micro dilution method; format: functional; conditions: ATCC 27853, 24 h; summary of the method: as §2
Aspergillus niger [32] = experiment: Antifungal activity against Aspergillus niger ATCC 6275 treated for 72 hrs followed by sub-cultivated for 5 days by serial dilution method; format: functional; summary of the method: as §1

MIC (Bacillus cereus [2])	MIC (Fulvia fulva [4])	MIC (Escherichia coli [6])	MIC (Listeria monocytogenes [7])	MIC (Staphylococcus aureus [11])	MIC (Aspergillus flavus [12])	MIC (Salmonella typhimurium [14])	MIC (Aspergillus versicolor [15])	MIC (Penicillium ochrochloron [16])	MIC (Aspergillus fumigatus [17])	SMILES	MFC (Talaromyces funiculosus [1])	MBC (Bacillus cereus [3])	MFC (Aspergillus versicolor [5])	MBC (Listeria monocytogenes [8])	MBC (Escherichia coli [9])	MFC (Trichoderma viride [10])	MBC (Salmonella typhimurium [13])	MFC (Aspergillus flavus [18])	MBC (Pseudomonas aeruginosa [19])	MBC (Micrococcus flavus [20])	other results
270 µM (≈ 101 µg/mL)	70 µM (≈ 26.1 µg/mL)	540 µM (≈ 201 µg/mL)	270 µM (≈ 101 µg/mL)	270 µM (≈ 101 µg/mL)	70 µM (≈ 26.1 µg/mL)	270 µM (≈ 101 µg/mL)	140 µM (≈ 52.1 µg/mL)	140 µM (≈ 52.1 µg/mL)	140 µM (≈ 52.1 µg/mL)	COc1cc(Cc2n[nH]c(=S)n2C)c(S(=O)(=O)N(C)C)cc1OC	270 µM (≈ 101 µg/mL)	540 µM (≈ 201 µg/mL)	270 µM (≈ 101 µg/mL)	270 µM (≈ 101 µg/mL)	540 µM (≈ 201 µg/mL)	140 µM (≈ 52.1 µg/mL)	270 µM (≈ 101 µg/mL)	140 µM (≈ 52.1 µg/mL)	540 µM (≈ 201 µg/mL)	540 µM (≈ 201 µg/mL)	MIC (Talaromyces funiculosus [21]): 140 µM (≈ 52.1 µg/mL); MBC (Staphylococcus aureus [22]): 540 µM (≈ 201 µg/mL); MIC (Enterobacter cloacae [23]): 270 µM (≈ 101 µg/mL); MFC (Penicillium ochrochloron [24]): 270 µM (≈ 101 µg/mL); MFC (Aspergillus fumigatus [25]): 270 µM (≈ 101 µg/mL); MIC (Micrococcus flavus [26]): 270 µM (≈ 101 µg/mL); MFC (Fulvia fulva [27]): 140 µM (≈ 52.1 µg/mL); MBC (Enterobacter cloacae [28]): 270 µM (≈ 101 µg/mL); MIC (Aspergillus niger [29]): 70 µM (≈ 26.1 µg/mL); MIC (Trichoderma viride [30]): 70 µM (≈ 26.1 µg/mL); MIC (Pseudomonas aeruginosa [31]): 540 µM (≈ 201 µg/mL); MFC (Aspergillus niger [32]): 140 µM (≈ 52.1 µg/mL)
520 µM (≈ 201 µg/mL)	70 µM (≈ 27.1 µg/mL)	260 µM (≈ 100 µg/mL)	260 µM (≈ 100 µg/mL)	260 µM (≈ 100 µg/mL)	70 µM (≈ 27.1 µg/mL)	260 µM (≈ 100 µg/mL)	130 µM (≈ 50.2 µg/mL)	130 µM (≈ 50.2 µg/mL)	130 µM (≈ 50.2 µg/mL)	CCn1c(Cc2cc(OC)c(OC)cc2S(=O)(=O)N(C)C)n[nH]c1=S	260 µM (≈ 100 µg/mL)	520 µM (≈ 201 µg/mL)	260 µM (≈ 100 µg/mL)	520 µM (≈ 201 µg/mL)	520 µM (≈ 201 µg/mL)	130 µM (≈ 50.2 µg/mL)	260 µM (≈ 100 µg/mL)	260 µM (≈ 100 µg/mL)	260 µM (≈ 100 µg/mL)	520 µM (≈ 201 µg/mL)	MIC (Talaromyces funiculosus [21]): 130 µM (≈ 50.2 µg/mL); MBC (Staphylococcus aureus [22]): 520 µM (≈ 201 µg/mL); MIC (Enterobacter cloacae [23]): 260 µM (≈ 100 µg/mL); MFC (Penicillium ochrochloron [24]): 260 µM (≈ 100 µg/mL); MFC (Aspergillus fumigatus [25]): 260 µM (≈ 100 µg/mL); MIC (Micrococcus flavus [26]): 260 µM (≈ 100 µg/mL); MFC (Fulvia fulva [27]): 70 µM (≈ 27.1 µg/mL); MBC (Enterobacter cloacae [28]): 520 µM (≈ 201 µg/mL); MIC (Aspergillus niger [29]): 70 µM (≈ 27.1 µg/mL); MIC (Trichoderma viride [30]): 70 µM (≈ 27.1 µg/mL); MIC (Pseudomonas aeruginosa [31]): 260 µM (≈ 100 µg/mL); MFC (Aspergillus niger [32]): 130 µM (≈ 50.2 µg/mL)
